From ChEMBL document CHEMBL1141491, “Design, synthesis, and evaluation of novel ethambutol analogues” (2008) come the findings set out here.

In brackets after ≈: the same amount, converted by molar mass.

This test relates to Mycobacterium tuberculosis. In words: Antituberculosis activity against Mycobacterium tuberculosis H37Rv by microbroth dilution method. Type of test: functional. A digest of the protocol: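 M. tuberculosis H37Rv grown in Middlebrook 7H9 with 10% ADC to OD600 0.4–0.6, then diluted in 7H9 to OD600 0.01. This inoculum was added to 2-fold serial dilutions of compound and incubated 37 °C for 7 days. MIC90 was read visually as the concentration inhibiting 90% of growth.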

The molecule `CC[C@@H](CO)NCCN[C@@](C)(CC)CO` came in with an MIC90 of 3.12 µg/mL (≈ 14.3 µM). The molecule `CC[C@@H](CO)NCCNC1(CO)CCCC1.Cl.Cl` displayed an MIC90 of 1.6 µg/mL. For the molecule `CC[C@@H](CO)NCCNC(CO)CO.Cl.Cl`, the MIC90 came out at 3.12 µg/mL. As for `C=CC[C@@](C)(CO)NCCN[C@@H](CC)CO.Cl.Cl`, the figure is 6.25 µg/mL; as for `Cl.Cl.OCC1(NCCNC2(CO)CCCC2)CCCC1`, 3.12 µg/mL; as for `CC[C@@H](CO)NCCNC(C)(C)CO.Cl.Cl`, 1.6 µg/mL. With `CC[C@@H](CO)NCCN[C@H](CO)c1ccccc1.Cl.Cl`, the MIC90 is 50 µg/mL.

In turn, `CC(C)(CO)NCCNC(C)(C)CO.Cl.Cl` came in with an MIC90 of 6.25 µg/mL. As for `C=CC[C@@H](CO)NCCN[C@@H](CC)CO.Cl.Cl`, the figure is 25 µg/mL; as for `Br.Br.CC[C@@H](CO)NCCN[C@@H](CC)CO` [ETHAMBUTOL HYDROBROMIDE], 0.8 µg/mL.
